Experimental data taken from ChEMBL document CHEMBL1131514, “A novel series of 6-methoxy-1H-benzotriazole-5-carboxamide derivatives with dual antiemetic and gastroprokinetic activities” (1998).

How the values were obtained:
Canis familiaris [1] = assay: Antiemetic activity was evaluated in vivo by the suppression of apomorphine-induced emesis in dogs at oral dose of 1.0 mg/kg; type: functional, Canis lupus familiaris
Rattus norvegicus = assay: Compound was tested for its effect on the gastric emptying rate of phenol red semisolid meal through the stomach at oral dose of 3.0 mg/kg in rats.; type: functional
In short: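 Rats dosed orally at 3.0 mg/kg, with a 0.5% tragacanth control group. Gastric emptying of a phenol red semisolid meal was measured and expressed as percentage enhancement relative to the control group mean. Significance was tested against control.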

Canis familiaris [2] = assay: Tested in vivo for effective dose required for suppression of apomorphine-induced emesis in dog […]; type: functional; conditions: Canis lupus familiaris

## CCN1CCCCC(NC(=O)c2cc3nnn(C(C)C)c3cc2OC)C1 (stereo unspecified)
Canis familiaris [1]
  Antiemetic activity: 94%
Rattus norvegicus
  Gastric emptying: 16%

## CCN1CCCCC(NC(=O)c2cc3nnn(CC4CC4)c3cc2OC)C1 (stereo unspecified)
Canis familiaris [1]
  Antiemetic activity: 74%
Rattus norvegicus
  Gastric emptying: 34%

## COc1cc2[nH]nnc2cc1C(=O)NC1CCCCN(C(C)C)C1 (stereo unspecified)
Canis familiaris [1]
  Antiemetic activity: 15%
Rattus norvegicus
  Gastric emptying: 31%

## COc1cc2[nH]nnc2cc1C(=O)NC1CCCCN(C)C1 (stereo unspecified)
Canis familiaris [1]
  Antiemetic activity: 46%
Rattus norvegicus
  Gastric emptying: 20%

## CCN1CCCCCC(NC(=O)c2cc3[nH]nnc3cc2OC)C1 (stereo unspecified)
Canis familiaris [2]
  ED50: 0.19 mg/kg
Canis familiaris [1]
  Antiemetic activity: 100%
Rattus norvegicus
  Gastric emptying: 21%

## CCCn1nnc2cc(C(=O)NC3CCCCN(CC)C3)c(OC)cc21 (stereo unspecified)
Canis familiaris [1]
  Antiemetic activity: 89%
Rattus norvegicus
  Gastric emptying: 29%

## CCOc1cc2[nH]nnc2cc1C(=O)NC1CCCCN(CC)C1 (stereo unspecified)
Canis familiaris [1]
  Antiemetic activity: 15%
Rattus norvegicus
  Gastric emptying: 18%

## CCN1CCCCC(NC(=O)c2cc3nnn(CC)c3cc2OC)C1 (stereo unspecified)
Canis familiaris [1]
  Antiemetic activity: 89%
Rattus norvegicus
  Gastric emptying: 31%

## CCN1CCCCC(NC(=O)c2ccc3[nH]nnc3c2OC)C1 (stereo unspecified)
Canis familiaris [1]
  Antiemetic activity: 50%
Rattus norvegicus
  Gastric emptying: 11%

## CCN1CCCCC(NC(=O)c2cc3nnn(C)c3cc2OC)C1 (stereo unspecified)
Canis familiaris [1]
  Antiemetic activity: 77%
Rattus norvegicus
  Gastric emptying: 49%

## CCN1CCCCCCCC(NC(=O)c2cc3[nH]nnc3cc2OC)C1 (stereo unspecified)
Canis familiaris [1]
  Antiemetic activity: 22%
Rattus norvegicus
  Gastric emptying: 31%

## CCN1CCCCCCC(NC(=O)c2cc3[nH]nnc3cc2OC)C1 (stereo unspecified)
Canis familiaris [2]
  ED50: 0.1 mg/kg
Canis familiaris [1]
  Antiemetic activity: 100%
Rattus norvegicus
  Gastric emptying: 46%

## CCN1CCCCC(NC(=O)c2cc3[nH]nnc3cc2OC)C1 (stereo unspecified)
Canis familiaris [2]
  ED50: 0.08 mg/kg
Canis familiaris [1]
  Antiemetic activity: 100%
Rattus norvegicus
  Gastric emptying: 28%

## CCN1CCCC(NC(=O)c2cc3[nH]nnc3cc2OC)C1 (stereo unspecified)
Canis familiaris [1]
  Antiemetic activity: 31%

## CCCN1CCCCC(NC(=O)c2cc3[nH]nnc3cc2OC)C1 (stereo unspecified)
Canis familiaris [1]
  Antiemetic activity: 63%
Rattus norvegicus
  Gastric emptying: 17%

## O=c1[nH]c2ccccc2n1CCCN1CCC(n2c(=O)[nH]c3cc(Cl)ccc32)CC1 [DOMPERIDONE]
Canis familiaris [2]
  ED50: 0.02 mg/kg
Canis familiaris [1]
  Antiemetic activity: 100%
Rattus norvegicus
  Gastric emptying: 0%

## CCN(CC)CCNC(=O)c1cc(Cl)c(N)cc1OC [METOCLOPRAMIDE]
Canis familiaris [2]
  ED50: 0.45 mg/kg
Canis familiaris [1]
  Antiemetic activity: 86%
Rattus norvegicus
  Gastric emptying: 39%

## CCOc1cc(N)c(Cl)cc1C(=O)NCC1CN(Cc2ccc(F)cc2)CCO1 (stereo unspecified) [MOSAPRIDE]
Canis familiaris [2]
  ED50: > 10 mg/kg
Canis familiaris [1]
  Antiemetic activity: 8%
Rattus norvegicus
  Gastric emptying: 70%
